Measured values from ChEMBL document CHEMBL1127343, “"Glycylcyclines". 3. 9-Aminodoxycyclinecarboxamides” (1994).
Values after ≈ are worked out from the molar mass of the structure shown.

What was measured:
Assay type in all cases: functional
[1] = test system: Staphylococcus aureus; assay: In vitro antibacterial activity was measured on gram positive bacteria Staphylococcus aureus smith cell lines
Procedure, shortened: (§1)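 MIC by agar dilution on Mueller-Hinton II agar; inoculum (1–5) × 10^5 CFU/mL; antibiotic range 32–0.004 μg/mL; plates incubated 18 h at 35 °C in forced-air incubator. MIC taken as lowest concentration inhibiting growth. Tetracycline, minocycline and doxycycline run as standards in each assay.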

[2] = test system: Escherichia coli; assay: In vitro antibacterial activity was measured on gram negative bacteria Escherichia coli UBMS 90-5 sensitive cell lines; procedure, shortened: as §1
[3] = test system: Staphylococcus aureus; assay: In vitro antibacterial activity was measured on gram positive bacteria Staphylococcus aureus UBMS 90-1 tet-M (ribosomal protection) cell lines; procedure, shortened: as §1
[4] = test system: Staphylococcus aureus; assay: In vitro antibacterial activity was measured on gram positive bacteria Staphylococcus aureus UBMS 90-3 sensitive cell lines; procedure, shortened: as §1
[5] = test system: Escherichia coli; assay: In vitro antibacterial activity was measured on gram negative bacteria Escherichia coli UBMS 90-4 tet-M (ribosomal protection) cell lines
Procedure, shortened: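 Agar dilution MIC on Mueller-Hinton II agar. Inoculum (1–5) × 10^5 CFU/mL, drug range 32–0.004 μg/mL. Plates incubated 18 h at 35 °C in a forced-air incubator. MIC is the lowest concentration that inhibits growth. The strain panel covered tetracycline-sensitive and -resistant strains. Tetracycline, minocycline and doxycycline were run as standards in each assay.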

[6] = test system: Escherichia coli; assay: In vitro antibacterial activity was measured on gram negative bacteria Escherichia coli UBMS 88-1 tet-B(efflux resistance) cell lines
[7] = test system: Escherichia coli; assay: In vitro antibacterial activity was measured on gram negative bacteria Escherichia coli PRP-1 tet-a(efflux resistance) cell lines
[8] = test system: Escherichia coli; assay: In vitro antibacterial activity was measured on gram negative bacteria Escherichia coli J3272 tet-C(efflux resistance) cell lines
[9] = test system: Staphylococcus aureus; assay: In vitro antibacterial activity was measured on gram positive bacteria Staphylococcus aureus UBMS 88-7 tet-k(efflux resistance) cell lines

Structure (SMILES)	MIC [1] [µg/mL]	MIC [2] [µg/mL]	MIC [3] [µg/mL]	MIC [4] [µg/mL]	MIC [5] [µg/mL]	MIC [6] [µg/mL]	MIC [7] [µg/mL]	MIC [8] [µg/mL]	MIC [9] [µg/mL]
CC(C)C[C@@H](N)C(=O)Nc1ccc2c(c1O)C(=O)C1=C(O)[C@]3(O)C(O)=C(C(N)=O)C(=O)[C@@H](N(C)C)C3CC1C2 (stereo not given in full)	8 (≈ 14.7 µM)	8 (≈ 14.7 µM)	16 (≈ 29.5 µM)	8 (≈ 14.7 µM)	8 (≈ 14.7 µM)				
CC(C)C(=O)Nc1ccc2c(c1O)C(=O)C1=C(O)[C@]3(O)C(O)=C(C(N)=O)C(=O)[C@@H](N(C)C)C3[C@@H](O)C1[C@H]2C (stereo not given in full)	1 (≈ 1.89 µM)	> 32	> 32	0.5 (≈ 0.944 µM)	> 32	16 (≈ 30.2 µM)			
C[C@H]1c2ccc(NC(=O)CNC(C)(C)C)c(O)c2C(=O)C2=C(O)[C@]3(O)C(O)=C(C(N)=O)C(=O)[C@@H](N(C)C)C3[C@@H](O)C21 (stereo not given in full)	0.5 (≈ 0.873 µM)	0.5 (≈ 0.873 µM)	1 (≈ 1.75 µM)	0.25 (≈ 0.437 µM)	0.5 (≈ 0.873 µM)	1 (≈ 1.75 µM)	1 (≈ 1.75 µM)	1 (≈ 1.75 µM)	2 (≈ 3.49 µM)
C[C@H]1c2ccc(NC(=O)CN3CCCC3)c(O)c2C(=O)C2=C(O)[C@]3(O)C(O)=C(C(N)=O)C(=O)[C@@H](N(C)C)C3[C@@H](O)C21 (stereo not given in full)	0.5 (≈ 0.876 µM)	0.5 (≈ 0.876 µM)	1 (≈ 1.75 µM)	0.25 (≈ 0.438 µM)	0.25 (≈ 0.438 µM)		2 (≈ 3.51 µM)	1 (≈ 1.75 µM)	4 (≈ 7.01 µM)
CN(C)[C@@H]1C(O)=C(C(N)=O)C(=O)[C@@]2(O)C(O)=C3C(=O)c4c(O)cccc4C[C@H]3C[C@@H]12 [SANCYCLINE]	0.25 (≈ 0.603 µM)	2 (≈ 4.83 µM)	2 (≈ 4.83 µM)	0.25 (≈ 0.603 µM)	16 (≈ 38.6 µM)		8 (≈ 19.3 µM)	4 (≈ 9.65 µM)	4 (≈ 9.65 µM)
C[C@H]1c2ccc(NC(=O)[C@@H](N)CCCCN)c(O)c2C(=O)C2=C(O)[C@]3(O)C(O)=C(C(N)=O)C(=O)[C@@H](N(C)C)C3[C@@H](O)C21 (stereo not given in full)	> 32	> 32	> 32	> 32	> 32				16 (≈ 27.2 µM)
C[C@H]1c2ccc(NC(=O)[C@@H](N)CCC(N)=O)c(O)c2C(=O)C2=C(O)[C@]3(O)C(O)=C(C(N)=O)C(=O)[C@@H](N(C)C)C3[C@@H](O)C21 (stereo not given in full)	4 (≈ 6.81 µM)	16 (≈ 27.2 µM)	> 32	1 (≈ 1.7 µM)	> 32				32 (≈ 54.5 µM)
C[C@H]1c2ccc(NC(=O)[C@@H](N)CCC(=O)O)c(O)c2C(=O)C2=C(O)[C@]3(O)C(O)=C(C(N)=O)C(=O)[C@@H](N(C)C)C3[C@@H](O)C21 (stereo not given in full)	> 32	> 32	> 32	32 (≈ 54.4 µM)	> 32				
CN(C)c1ccc(O)c2c1CC1C[C@H]3[C@H](N(C)C)C(=O)C(C(N)=O)=C(O)[C@@]3(O)C(=O)C1=C2O (stereo not given in full)	0.12 (≈ 0.262 µM)	1 (≈ 2.19 µM)	4 (≈ 8.74 µM)	0.06 (≈ 0.131 µM)	> 32				
C[C@H]1c2ccc(NC(=O)[C@@H](N)Cc3ccc(O)cc3)c(O)c2C(=O)C2=C(O)[C@]3(O)C(O)=C(C(N)=O)C(=O)[C@@H](N(C)C)C3[C@@H](O)C21 (stereo not given in full)	1 (≈ 1.61 µM)	8 (≈ 12.8 µM)	4 (≈ 6.42 µM)	0.5 (≈ 0.803 µM)	8 (≈ 12.8 µM)	16 (≈ 25.7 µM)	32 (≈ 51.4 µM)	16 (≈ 25.7 µM)	32 (≈ 51.4 µM)
CC(C)C[C@H](NC(=O)CN)C(=O)Nc1ccc2c(c1O)C(=O)C1=C(O)[C@]3(O)C(O)=C(C(N)=O)C(=O)[C@@H](N(C)C)C3[C@@H](O)C1[C@H]2C (stereo not given in full)	16 (≈ 25.4 µM)	> 32	> 32	> 32	> 32				
C[C@H]1c2ccc(NC=O)c(O)c2C(=O)C2=C(O)[C@]3(O)C(O)=C(C(N)=O)C(=O)[C@@H](N(C)C)C3[C@@H](O)C21 (stereo not given in full)	0.12 (≈ 0.246 µM)	2 (≈ 4.1 µM)	> 32	0.12 (≈ 0.246 µM)	> 32				
C[C@H]1c2ccc(NC(=O)[C@@H](N)Cc3c[nH]c4ccccc34)c(O)c2C(=O)C2=C(O)[C@]3(O)C(O)=C(C(N)=O)C(=O)[C@@H](N(C)C)C3[C@@H](O)C21 (stereo not given in full)	1 (≈ 1.55 µM)	8 (≈ 12.4 µM)	4 (≈ 6.2 µM)	2 (≈ 3.1 µM)	4 (≈ 6.2 µM)		16 (≈ 24.8 µM)	32 (≈ 49.6 µM)	16 (≈ 24.8 µM)
C[C@H]1c2ccc(NC(=O)[C@H](Cc3ccccc3)N(C)C)c(O)c2C(=O)C2=C(O)[C@]3(O)C(O)=C(C(N)=O)C(=O)[C@@H](N(C)C)C3[C@@H](O)C21 (stereo not given in full)	4 (≈ 6.3 µM)	32 (≈ 50.4 µM)	2 (≈ 3.15 µM)	1 (≈ 1.58 µM)	16 (≈ 25.2 µM)				
